Data from ChEMBL document CHEMBL1157206 (Bioorg Med Chem, 2008).

How the values were obtained:
[1] = Cytotoxicity against human primary fibroblasts by resazurin reduction test; assay type: cell-based; details: Fibroblast
Procedure, shortened: (§1)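 Cells seeded at 5 × 10³ per well and allowed to adhere 16 h. Compounds are made up from DMSO stocks, with DMSO held at 0.5% (v/v) at every concentration, and added as a 4× solution in MEM. Continuous exposure lasts 48 h. Resazurin at 25 µg/mL in MEM without serum or phenol red is then given for 1 h at 37 °C, 5% CO₂. Fluorescence is read at ex 530/em 590 nm. IC50 comes from the blank-subtracted concentration–response curve, expressed as percent of control wells.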

MCF7 = test: Cytotoxicity against human MCF7 cells by resazurin reduction test; assay type: functional, cell-based; procedure, shortened: as §1
L929 [2] = test: Effect on oxidative stress in mouse L929 cells assessed as glutathione depletion at 50 uM after 4 hrs; assay type: functional
Procedure, shortened: (§2)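 L929 cells seeded at 5 × 10³ per well and grown 48 h to about 90% confluence. Treatment runs in HBSS/15 mM Hepes pH 7.4 for 4 h at 37 °C. Cells are then washed and incubated 15 min with 7.5 µM monochlorobimane before the fluorescence read. Depletion counts as significant below 80% of control. Positive control is 100 µM diethylmaleate.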

[3] = Cytotoxicity against human M4Beu cells by resazurin reduction test; assay type: functional, cell-based; procedure, shortened: as §1
PA-1 = test: Cytotoxicity against human PA1 cells by resazurin reduction test; assay type: functional, cell-based; procedure, shortened: as §1
PC-3 = test: Cytotoxicity against human PC3 cells by resazurin reduction test; assay type: functional, cell-based; procedure, shortened: as §1
L929 [4] = test: Growth inhibition in mouse L929 cells after 48 hrs; assay type: functional; design: concentration or dose not given beside the values
DLD-1 = test: Cytotoxicity against human DLD1 cells by resazurin reduction test; assay type: functional, cell-based; procedure, shortened: as §1
A549 = test: Cytotoxicity against human A549 cells by resazurin reduction test; assay type: functional, cell-based; procedure, shortened: as §1
L929 [5] = test: Effect on oxidative stress in mouse L929 cells assessed as ROS production at 6.25 uM after 4 hrs by 2',7'-dichlorofluorescein-diacetate assay; assay type: functional
Procedure, shortened: (§3)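 L929 cells seeded at 5 × 10³ per well and grown 48 h to about 90% confluence. Cells are loaded with 20 µM DCFH-DA in HBSS/15 mM Hepes pH 7.4 for 1 h at 37 °C, washed, then treated in the same buffer at 37 °C. Fluorescence is read after 4 h at 485/530 nm and expressed as percent of control. Above 150% counts as significant; 100 µM tert-butyl hydroperoxide serves as positive control.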

L929 [6] = test: Effect on oxidative stress in mouse L929 cells assessed as ROS production at 12.5 uM after 4 hrs by 2',7'-dichlorofluorescein-diacetate assay; assay type: functional; procedure, shortened: as §3
L929 [7] = test: Effect on oxidative stress in mouse L929 cells assessed as cytolysis at 50 uM after 4 hrs by calcein-AM assay; assay type: functional
Procedure, shortened: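 L929 cells seeded at 5 × 10³ per well and grown 48 h to about 90% confluence. Cells are washed with HBSS/Hepes, then exposed 4 h at 37 °C in complete medium with 0.5% DMSO vehicle, in triplicate. Tween 80 is the lysis control. Detached cells are checked by microscopy, then 4 µM calcein-AM is added for 1 h and read at ex 485/em 530 nm. Percent intact cells = (sample − 100%-lysis background)/(vehicle − background) × 100.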

L929 [8] = test: Effect on oxidative stress in mouse L929 cells assessed as glutathione depletion at 6.25 uM after 4 hrs; assay type: functional; procedure, shortened: as §2
L929 [9] = test: Effect on oxidative stress in mouse L929 cells assessed as ROS production at 25 uM after 4 hrs by 2',7'-dichlorofluorescein-diacetate assay; assay type: functional; procedure, shortened: as §3

## CC(=O)OC[C@H]1O[C@@H](NC(=O)CCNC(=O)CCCc2ccc(N(CCCl)CCCl)cc2)[C@H](F)[C@@H](OC(C)=O)[C@@H]1OC(C)=O
[1]
  IC50: 7 µM
MCF7
  IC50: 13 µM
L929 [2]
  Activity: <=80%
[3]
  IC50: 15 µM
PA-1
  IC50: 0.24 µM
PC-3
  IC50: 3.7 µM
L929 [4]
  inhibition (INH): 50%
DLD-1
  IC50: 11 µM
A549
  IC50: 9.2 µM

## CC(=O)OC[C@H]1O[C@@H](Oc2ccc(NC(=O)CNC(=O)CCCc3ccc(N(CCCl)CCCl)cc3)cc2)[C@H](F)[C@@H](OC(C)=O)[C@@H]1OC(C)=O
[1]
  IC50: 16 µM
MCF7
  IC50: 14 µM
[3]
  IC50: 14 µM
PA-1
  IC50: 1.6 µM
PC-3
  IC50: 8 µM
L929 [4]
  inhibition (INH): 40%
DLD-1
  IC50: 6 µM
A549
  IC50: 10 µM

## CC(=O)OC[C@H]1O[C@@H](NC(=O)CCCNC(=O)CCCc2ccc(N(CCCl)CCCl)cc2)[C@H](F)[C@@H](OC(C)=O)[C@@H]1OC(C)=O
[1]
  IC50: 4.1 µM
L929 [5]
  Activity: >=150%
MCF7
  IC50: 12 µM
[3]
  IC50: 9 µM
PA-1
  IC50: 0.27 µM
PC-3
  IC50: 3 µM
L929 [4]
  inhibition (INH): 50%
DLD-1
  IC50: 9 µM
A549
  IC50: 13 µM

## CC(=O)OC[C@H]1O[C@@H](NC(=O)NCCCc2ccc(N(CCCl)CCCl)cc2)[C@H](F)[C@@H](OC(C)=O)[C@@H]1OC(C)=O
[1]
  IC50: 13 µM
L929 [6]
  Activity: >=150%
MCF7
  IC50: 26.4 µM
[3]
  IC50: 27 µM
PA-1
  IC50: 0.6 µM
PC-3
  IC50: 4 µM
L929 [4]
  inhibition (INH): 40%
DLD-1
  IC50: 7 µM
A549
  IC50: 8 µM

## CC(=O)OC[C@H]1O[C@@H](NC(=O)c2ccc(NC(=O)CCCc3ccc(N(CCCl)CCCl)cc3)cc2)[C@H](F)[C@@H](OC(C)=O)[C@@H]1OC(C)=O
[1]
  IC50: 4 µM
MCF7
  IC50: 5 µM
L929 [2]
  Activity: <=80%
[3]
  IC50: 7 µM
PA-1
  IC50: 0.3 µM
PC-3
  IC50: 1.4 µM
L929 [7]
  Activity: <=80%
L929 [4]
  inhibition (INH): 50%
DLD-1
  IC50: 3 µM
A549
  IC50: 2.7 µM

## CC(=O)OC[C@H]1O[C@@H](Oc2ccc(NC(=O)CCCc3ccc(N(CCCl)CCCl)cc3)cc2)[C@H](F)[C@@H](OC(C)=O)[C@@H]1OC(C)=O
[1]
  IC50: > 50 µM
MCF7
  IC50: 26 µM
L929 [8]
  Activity: <=80%
[3]
  IC50: > 50 µM
PA-1
  IC50: 0.76 µM
PC-3
  IC50: 11 µM
DLD-1
  IC50: 10 µM
A549
  IC50: 1.9 µM

## CC(=O)OC[C@H]1O[C@@H](NC(=O)CNC(=O)CCCc2ccc(N(CCCl)CCCl)cc2)[C@H](F)[C@@H](OC(C)=O)[C@@H]1OC(C)=O
L929 [9]
  Activity: >=150%
[1]
  IC50: 4.1 µM
MCF7
  IC50: 8 µM
[3]
  IC50: 6.8 µM
PA-1
  IC50: 1 µM
PC-3
  IC50: 10 µM
L929 [4]
  inhibition (INH): 70%
DLD-1
  IC50: 4 µM
A549
  IC50: 5 µM

## CC(=O)OC[C@H]1O[C@@H](NC(=O)CCCc2ccc(N(CCCl)CCCl)cc2)[C@H](F)[C@@H](OC(C)=O)[C@@H]1OC(C)=O
[1]
  IC50: 11 µM
MCF7
  IC50: 27 µM
[3]
  IC50: 27 µM
PA-1
  IC50: 1.3 µM
PC-3
  IC50: 4.4 µM
DLD-1
  IC50: 7.1 µM
A549
  IC50: 5.4 µM

## O=C(O)CCCc1ccc(N(CCCl)CCCl)cc1 [CHLORAMBUCIL]
[1]
  IC50: 99 µM
L929 [5]
  Activity: >=150%
MCF7
  IC50: > 100 µM
L929 [8]
  Activity: <=80%
[3]
  IC50: > 100 µM
PA-1
  IC50: 2.8 µM
L929 [4]
  inhibition (INH): 30%
DLD-1
  IC50: 47 µM
A549
  IC50: 43 µM
